# Screening results deposited in PubChem BioAssay by several laboratories.
# Hits are enriched below; roughly 1.4% of the tested compounds scored in any of these assays.
# EBNA-1 inhibitor = blocks EBNA-1 binding to DNA. EBNA-1 DNA binding, fluorescence polarization. inhibition, % at 14.8 µM. actives 0.34% (n = 300,000); in the data active = inhibition above about 28%
# HCV NS3 hel inh = HCV NS3 helicase inhibition | actives 0.56% (n = 290,000) | inhibition, % at 10.9 µM | AID 1800 | NS3 helicase DNA unwinding, Cy5 molecular beacon fluorescence;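 active = inhibition above the mean of all tested compounds plus 3 SD, set per campaign, cut at about 35% in these data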;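 note: 0% = DMSO wells and 100% = thioflavine S control wells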
#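 Assay system – hepatitis C virus NS3 helicase domain fragment enzyme · Buffer or medium – MOPS pH 6.5, MgCl2, DTT, Tween20, BSA · Reagent – Cy5/quencher beacon DNA duplex and ATP to start · Compound – single 10.9 µM dose · Timing – 1 h at 25 °C · Technique – Cy5 beacon fluorescence read at start and 1 h · Measure – % inhibition of unwinding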
# ZTA DNA inh = ZTA (EBV) inhibition in EBNA-1 counter-screen. inhibition, % at 11 µM. actives 0.15% (n = 320,000). ZTA-DNA binding, fluorescence polarization; in the data active = inhibition above about 33%
# Target sequence (P03206 whole entry, looked up): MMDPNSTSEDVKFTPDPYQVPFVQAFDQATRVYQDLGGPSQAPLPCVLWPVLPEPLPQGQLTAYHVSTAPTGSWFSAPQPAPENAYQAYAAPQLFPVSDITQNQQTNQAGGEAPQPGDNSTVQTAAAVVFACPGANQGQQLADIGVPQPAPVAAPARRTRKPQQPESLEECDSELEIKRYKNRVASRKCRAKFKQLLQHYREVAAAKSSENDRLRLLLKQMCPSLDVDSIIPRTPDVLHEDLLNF
# SUMO HTRF inh = inhibitors of human SUMOylation (UBC9) | actives 0.36% (n = 290,000) | P63279 | inhibition, % at 35 µM | HTRF SUMOylation assay, SAE1/SAE2 + UBC9, in vitro; in the data active = inhibition above about 50%, passing the limit was not always enough; inconclusive = no clear call, values can overlap the other calls
# Target sequence (P63279 whole entry, looked up): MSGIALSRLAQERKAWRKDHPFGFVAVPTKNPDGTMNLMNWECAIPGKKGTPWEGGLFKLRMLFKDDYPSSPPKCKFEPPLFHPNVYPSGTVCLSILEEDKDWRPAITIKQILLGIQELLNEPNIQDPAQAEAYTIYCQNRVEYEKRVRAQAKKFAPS
# core dimer inh = HCV core protein dimerization inhibition; TR-FRET GST/Flag-core106 dimerization, 1536-well; inhibition, % at 5 µM; actives 0.33% (n = 300,000);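 active = inhibition above the mean of all tested compounds plus 3 SD, set per screening campaign, cut at about 45% in these data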
#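 Material: GST/Flag-tagged HCV core106 proteins. Incubation: 4 h, 22.5 °C incubation. Read-out basis: inhibition (%) from 671 over 617 nm ratio. Measured by: TR-FRET, excitation 340 nm, emission 617 and 671 nm.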
# Active calls of the source: *; ? = inconclusive; . = no result shown.
SMILES,EBNA-1 inhibitor,HCV NS3 hel inh,ZTA DNA inh,SUMO HTRF inh,core dimer inh
CCNc1nc(-c2cc(C)n(Cc3ccco3)c2C)cs1,-6.6,7.4,-23.7,55.9*,30.0
Cc1cc(C(=O)Nc2ccc(Cl)cc2)c(C)n1-c1ccccc1,11.7,-0.2,6.2,87.5*,4.7
O=C(Nc1cccc(Cl)c1)Nn1cnnc1,-26.6,2.6,-7.1,51.1*,-2.2
COc1cc2c(c(OC)c1O)C(=O)CO2,-3.8,11.0,10.3,20.3,6.7
Cc1ccc(NC(=S)Nc2cccc3cnccc23)c(C)c1,2.2,-1.9,6.9,97.4*,2.8
N=C1/C(=C\c2ccc(-c3cc(Cl)cc(Cl)c3)o2)C(=O)N=C2SC=C(c3ccccc3)N12,2.2,27.3,1.4,37.9,48.6*
CC(=O)N/C(=C\c1ccccc1)C(=O)OCc1ccc(F)cc1,.,11.5,.,0.5,.
CCOC(=O)c1ccc[n+](CC(=O)c2ccc(NC(=O)c3ccccc3)cc2)c1,6.5,-8.6,-8.9,18.8,-3.2
O=c1c2cc(N3CCOCC3)ccc2[nH]c(=S)n1Cc1ccccn1,2.0,6.4,-12.2,55.4*,1.5
CCN(CC(=O)Nc1cc(Cl)ccc1C)C(=O)C1COc2ccccc2O1 (stereo not drawn),.,.,-8.3,.,.
COc1ccc(N2Cc3cccc(C(=O)N4CCN(C(=O)c5ccco5)CC4)c3C2=O)cc1,2.1,5.7,-6.5,5.9,85.4*
COc1ccc(Cc2n[nH]c(=S)n2NC(=O)Nc2ccc(Cl)c(Cl)c2)cc1,-1.5,-6.8,1.5,97.3*,-2.1
Cc1cc(OC(C)C(=O)NCC(O)c2ccccc2)c2c(C)c(C)c(=O)oc2c1 (stereo not drawn),2.5,13.3,-18.4,18.3,-15.8
N#Cc1ccc(-c2cccs2)nc1SCc1cccnc1,-3.8,-6.9,-7.3,23.2,8.1
O=C(Nc1ccc(F)cc1)Oc1ccc[nH]c1=O,-5.8,5.8,12.1,98.6*,3.1
COc1ccc(S(=O)(=O)Cc2ccc(C(=O)NC3CCCCC3)o2)cc1,-4.8,-3.1,-5.3,5.2,-6.6
C=CCn1c(N)c(C(=O)NCC2CCCO2)c2nc3ccccc3nc21 (stereo not drawn),-5.0,-8.6,4.7,95.1*,3.1
CC1CCCCC12NC(=O)N(CC(=O)Nc1sc3c(c1C(N)=O)CCC3)C2=O (stereo not drawn),-6.7,6.9,-14.7,17.3,69.3*
CC(=O)Nc1ccc(S(=O)(=O)NCC(=O)OCC(=O)N2CCCCCC2)cc1,.,.,-11.3,.,.
O=C(O)c1ccc2c(c1)C1C=CCC1C(c1ccncc1)N2 (stereo not drawn),-1.1,16.1,20.4,47.9,-2.9
COc1ccc(-n2c(NC(=O)c3ccco3)c(C#N)c3nc4ccccc4nc32)cc1,5.1,7.4,2.8,86.4,30.0
CN1CCN(CC(=O)Nc2nc(-c3ccccc3)cs2)CC1,-18.7,7.0,9.4,-4.6,-4.3
Cn1cccc1CC(=O)N/N=C/c1cc([N+](=O)[O-])ccc1Cl,-10.9,5.0,0.8,36.5,48.1*
CCCCN1C(=O)Cc2c1nc(N)c1c(N)nc(N(CCC)CCC)c(C#N)c21,-5.8,-9.9,-6.2,93.7*,24.2
CC(C)C1Nc2ccc(C(=O)O)cc2C2C=CCC21 (stereo not drawn),6.3,35.6,20.4,24.5,-2.5
SMILES,EBNA-1 inhibitor,HCV NS3 hel inh,ZTA DNA inh,SUMO HTRF inh,core dimer inh
Cc1ccc(C(C)C)cc1S(=O)(=O)NC1CC(C)(C)NC(C)(C)C1,-0.9,-8.2,11.2,7.3,-0.5
NC(N)=Nc1cc2ccccc2c2ccccc12,9.3,-12.5,7.6,86.5*,-3.8
COC/C=C/C1=CC2=CC(=O)C(C)(OC(=O)c3ccco3)C(=O)C2=CO1 (stereo not drawn),13.2,.,29.3,35.9,50.8*
C=CCS/C(N)=N\N=C\c1cc(Br)cc([N+](=O)[O-])c1O,6.2,-1.1,10.1,9.8,0.8
O=C(N/N=C/c1cccnc1)c1ccc([N+](=O)[O-])cc1,8.5,6.9,19.2,12.7,-4.9
CC1(C)C(=O)Nc2ccccc2N1C(=O)COC(=O)C12CC3CC(CC(O)(C3)C1)C2,1.1,5.0,-17.6,-6.0,57.2*
Nc1nnc(CC(=O)N/N=C/c2cccc([N+](=O)[O-])c2)s1,-2.6,-2.9,-3.9,7.0,0.2
CN(C)c1ccc(NC(=O)c2sc(SCC(=O)Nc3ccc(Br)cc3)nc2N)cc1,1.3,-5.1,6.5,54.8*,25.9
Cc1c(C(=O)N2CCCCC2)c(S(=O)(=O)N2CCc3ccccc32)c(C)n1C,5.0,-10.2,0.9,0.8,-0.8
O=C(CN1c2cccc3cccc(c23)S1(=O)=O)Nc1ccc(S(=O)(=O)N2CCOCC2)cc1,1.5,7.7,4.1,30.3,56.1*
CCc1cc(=O)oc2c3c(cc(OCC(=O)NCCCCCC(=O)O)c12)OC(C)(C)CC3,-3.1,-2.8,-4.5,53.1*,4.3
Nc1nonc1-c1nc2ccccc2n1CC(=O)N/N=C\c1ccc(-c2ccc(Cl)cc2)o1,15.0,4.7,23.6,48.3,83.6*
Cc1ccc(S(=O)(=O)/N=C2\C=C(Nc3cccc(C(=O)O)c3)C(=O)c3ccccc32)c(C)c1,-6.4,-1.7,30.3,?,-8.4
O=C(/C=C\c1ccco1)c1ccc(NC(=O)c2ccco2)cc1,-9.2,22.3,1.8,81.6,56.9*
Nc1ccc(O)c(C(=O)O)c1,-0.9,.,-2.7,.,-3.4
N=C1/C(=C/c2ccc(-c3cccc(C(=O)O)c3)o2)C(=O)N=C2SC=C(c3ccccc3)N12,59.8*,21.3,34.8*,78.0*,13.2
O=C(Nc1ccccc1)Nn1cnnc1,.,5.1,.,19.7,.
COc1ccc(CCNC(=O)C(=O)NCC2OCCN2S(=O)(=O)c2ccc(Br)cc2)cc1 (stereo not drawn),4.6,-10.6,-26.0,-3.8,4.2
COC(=O)c1ccccc1NC(=O)c1ccc2nccnc2c1,3.7,4.1,3.5,17.9,51.1*
COc1ccc(C2C(C#N)=C3NC(=O)c4c(sc5c4CCCCC5)N3C3=C2C(=O)CC(C)(C)C3)cc1 (stereo not drawn),-4.0,24.2,-11.3,0.6,46.0*
COc1ccccc1CNC(=O)c1cccc(S(=O)(=O)N(C)c2ccccc2)c1,.,.,3.9,.,.
O=C(NNC(=O)c1ccccc1F)c1cccc(-n2cccc2)c1,4.7,.,3.2,.,53.1*
COc1ccc(N(CC(=O)N/N=C/c2ccc(-c3ccc([N+](=O)[O-])cc3)o2)S(=O)(=O)c2ccc(C)cc2)cc1,-5.3,-2.0,0.5,38.6,52.4*
COC(=O)c1c(NC(=O)CN2C(=O)NC3(CCC(C)CC3)C2=O)sc2c1CCC2 (stereo not drawn),.,.,6.2,.,.
O=C(c1ccco1)N1CCN(Cc2csc(-c3ccccc3Cl)n2)CC1,-3.6,-4.8,7.2,9.4,10.4
CCn1c(=O)c(C(=O)CN2CCc3ccccc32)c(N)n(Cc2ccccc2)c1=O,-0.8,-3.0,1.9,-3.1,50.9*
